Converted amounts (≈) assume the structure as drawn.
Columns and labels:
Aspergillus fumigatus [1] = assay: Antifungal activity against Aspergillus fumigatus ATCC MYA-3626 after 48 hrs by CLSI M38-A microdilution method; assay type: functional
How it was run: (§1)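 CLSI M38-A broth microdilution in RPMI 1640 (L-glutamine, no bicarbonate, 0.165 M MOPS, pH 7.0). Conidia come from potato dextrose agar slants grown 5 to 7 days at 35°C, suspended in saline with 0.025% Tween 20 and counted by hemacytometer. Final inoculum 0.5 × 10^4 to 5 × 10^4 CFU/ml. Twofold dilutions in flat-bottom plates, 37°C for 48 h. MIC is the lowest concentration with no visible growth. Duplicate plates, two experiments.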

Aspergillus flavus [2] = assay: Antifungal activity against Aspergillus flavus ATCC MYA-3631 after 48 hrs by CLSI M38-A microdilution method; assay type: functional
How it was run: (§2)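 CLSI M38-A broth microdilution. Conidia came from 5–7 d potato dextrose agar slants at 35°C, suspended in saline with 0.025% Tween 20 and counted by hemacytometer. Final inoculum was 0.5×10^4 to 5×10^4 CFU/ml in RPMI 1640 with MOPS, pH 7.0. Final drug ranges: amphotericin B 0.015–16 mg/liter, voriconazole 0.008–8 mg/liter. Plates ran 48 h at 37°C. MIC = lowest concentration with no visible growth. Duplicate plates; experiments done twice.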

Aspergillus terreus [3] = assay: Antifungal activity against Aspergillus terreus ATCC MYA-3633 after 48 hrs by CLSI M38-A microdilution method; assay type: functional; how it was run: as §2
Aspergillus fumigatus [4] = assay: Antifungal activity against Aspergillus fumigatus ATCC MYA-3626 after 24 to 48 hrs by culture-based CFU method; assay type: functional
How it was run: (§3)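 Done after the 48 h M38-A MIC plates. Clear wells and the 0.5× MIC well were pipetted five times, and 20 μl or 100 μl was subcultured on Sabouraud dextrose agar for 24–48 h at 37°C before CFU counting. MFC = lowest concentration giving no growth for each volume.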

Aspergillus flavus [5] = assay: Antifungal activity against Aspergillus flavus ATCC MYA-3631 after 24 to 48 hrs by culture-based CFU method; assay type: functional; how it was run: as §3
Aspergillus terreus [6] = assay: Antifungal activity against Aspergillus terreus ATCC MYA-3633 after 24 to 48 hrs by culture-based CFU method; assay type: functional; how it was run: as §3
Aspergillus fumigatus [7] = assay: Antifungal activity against Aspergillus fumigatus ATCC MYA-3626 after 24 hrs by microbroth colorimetric XTT method; assay type: functional
How it was run: (§4)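 Done after the 48 h M38-A MIC plates. Clear wells and the 0.5× MIC well were aspirated, washed twice with 37°C saline, refilled with fresh RPMI, then incubated 24 h at 37°C. XTT (0.1 mg/ml) with menadione (25 μM), both final, was added for 2 h. A450/630 was read minus background from conidia-free wells. MFC = lowest concentration with absorbance <0.01, a cutoff set by ROC against microscopic growth.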

Aspergillus flavus [8] = assay: Antifungal activity against Aspergillus flavus ATCC MYA-3631 after 24 hrs by microbroth colorimetric XTT method; assay type: functional; how it was run: as §4
Aspergillus terreus [9] = assay: Antifungal activity against Aspergillus terreus ATCC MYA-3633 after 24 hrs by microbroth colorimetric XTT method; assay type: functional; how it was run: as §4
Aspergillus fumigatus [10] = assay: Antifungal activity against Aspergillus fumigatus isolate at 20 CFU infectious rate after 24 hrs by culture-based CFU method; assay type: functional; how it was run: as §3
Aspergillus flavus [11] = assay: Antifungal activity against Aspergillus flavus isolate at 20 CFU infectious rate after 24 hrs by culture-based CFU method; assay type: functional; how it was run: as §3
Aspergillus terreus [12] = assay: Antifungal activity against Aspergillus terreus isolate at 20 CFU infectious rate after 24 hrs by culture-based CFU method; assay type: functional; how it was run: as §3
Aspergillus fumigatus [13] = assay: Antifungal activity against Aspergillus fumigatus isolate at 100 CFU infectious rate after 24 hrs by culture-based CFU method; assay type: functional; how it was run: as §3
Aspergillus flavus [14] = assay: Antifungal activity against Aspergillus flavus isolate at 100 CFU infectious rate after 24 hrs by culture-based CFU method; assay type: functional; how it was run: as §3
Aspergillus terreus [15] = assay: Antifungal activity against Aspergillus terreus isolate at 100 CFU infectious rate after 24 hrs by culture-based CFU method; assay type: functional; how it was run: as §3
Aspergillus fumigatus [16] = assay: Ratio of MFC for Aspergillus fumigatus isolate to MIC for Aspergillus fumigatus isolate; assay type: functional
How it was run: (§5)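 Per-isolate ratio of the XTT-based MFC (24 h post-wash regrowth, absorbance cutoff 0.01) to the 48 h CLSI M38-A MIC, taken as the median of two replicate experiments. A ratio of ≤4 was counted fungicidal and >4 fungistatic.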

Aspergillus flavus [17] = assay: Ratio of MFC for Aspergillus flavus isolate to MIC for Aspergillus flavus isolate; assay type: functional; how it was run: as §5
Aspergillus terreus [18] = assay: Ratio of MFC for Aspergillus terreus isolate to MIC for Aspergillus terreus isolate; assay type: functional; how it was run: as §5
Aspergillus fumigatus [19] = assay: Antifungal activity against Aspergillus fumigatus isolate after 6 to 8 hrs by microbroth colorimetric XTT method relative to control; assay type: functional
Aspergillus flavus [20] = assay: Antifungal activity against Aspergillus flavus isolate after 6 to 8 hrs by microbroth colorimetric XTT method relative to control; assay type: functional
Aspergillus terreus [21] = assay: Antifungal activity against Aspergillus terreus isolate after 6 to 8 hrs by microbroth colorimetric XTT method relative to control; assay type: functional
Aspergillus flavus [22] = assay: Antifungal activity against Aspergillus flavus isolate after 48 hrs by NCCLS M38-A broth microdilution method; assay type: functional; how it was run: as §2
Aspergillus fumigatus [23] = assay: Antifungal activity against Aspergillus fumigatus isolate after 48 hrs by NCCLS M38-A broth microdilution method; assay type: functional; how it was run: as §2
Aspergillus fumigatus [24] = assay: Antifungal activity against Aspergillus fumigatus isolate after 48 hrs by CLSI M38-A microdilution method; assay type: functional; how it was run: as §1
Aspergillus flavus [25] = assay: Antifungal activity against Aspergillus flavus isolate after 48 hrs by CLSI M38-A microdilution method; assay type: functional; how it was run: as §2
Aspergillus terreus [26] = assay: Antifungal activity against Aspergillus terreus isolate after 48 hrs by CLSI M38-A microdilution method; assay type: functional; how it was run: as §2
Aspergillus fumigatus [27] = assay: Antifungal activity against Aspergillus fumigatus isolate after 24 hrs by microbroth colorimetric XTT method; assay type: functional, organism-based; how it was run: as §4
Aspergillus flavus [28] = assay: Antifungal activity against Aspergillus flavus isolate after 24 hrs by microbroth colorimetric XTT method; assay type: functional, organism-based; how it was run: as §4
Aspergillus terreus [29] = assay: Antifungal activity against Aspergillus terreus isolate after 24 hrs by microbroth colorimetric XTT method; assay type: functional, organism-based; how it was run: as §4
Aspergillus fumigatus [30] = assay: Antifungal activity against Aspergillus fumigatus isolate after 8 hrs by microbroth colorimetric XTT method relative to control; assay type: functional
Aspergillus flavus [31] = assay: Antifungal activity against Aspergillus flavus isolate after 8 hrs by microbroth colorimetric XTT method relative to control; assay type: functional
Aspergillus terreus [32] = assay: Antifungal activity against Aspergillus terreus isolate after 8 hrs by microbroth colorimetric XTT method relative to control; assay type: functional

| Compound | MIC (Aspergillus fumigatus [1]) | MIC (Aspergillus flavus [2]) | MIC (Aspergillus terreus [3]) | MFC (Aspergillus fumigatus [4]) | MFC (Aspergillus flavus [5]) | MFC (Aspergillus terreus [6]) | MFC (Aspergillus fumigatus [7]) | MFC (Aspergillus flavus [8]) | MFC (Aspergillus terreus [9]) | MFC (Aspergillus fumigatus [10]) | MFC (Aspergillus flavus [11]) | MFC (Aspergillus terreus [12]) | MFC (Aspergillus fumigatus [13]) | MFC (Aspergillus flavus [14]) | MFC (Aspergillus terreus [15]) | MFC/MIC ratio (Aspergillus fumigatus [16]) | MFC/MIC ratio (Aspergillus flavus [17]) | MFC/MIC ratio (Aspergillus terreus [18]) | MIC (Aspergillus fumigatus [24]) | MIC (Aspergillus flavus [25]) | further results |
| --- | --- | --- | --- | --- | --- | --- | --- | --- | --- | --- | --- | --- | --- | --- | --- | --- | --- | --- | --- | --- | --- |
| C[C@@H](c1ncncc1F)[C@](O)(Cn1cncn1)c1ccc(F)cc1F [VORICONAZOLE] | 1 µg/mL (≈ 2.86 µM) | 0.5 µg/mL (≈ 1.43 µM) | 0.5 µg/mL (≈ 1.43 µM) | > 4 µg/mL | 0.5 µg/mL (≈ 1.43 µM) | 2 µg/mL (≈ 5.73 µM) | > 8 µg/mL | > 4 µg/mL | > 8 µg/mL | 2 µg/mL (≈ 5.73 µM) | 0.5 µg/mL (≈ 1.43 µM) | 8 µg/mL (≈ 22.9 µM) | > 8 µg/mL | 1 µg/mL (≈ 2.86 µM) | > 8 µg/mL | > 16 | 4 | 8 | 0.5 µg/mL (≈ 1.43 µM) | 0.5 µg/mL (≈ 1.43 µM) | Activity (Aspergillus fumigatus [19]): 14%; Activity (Aspergillus flavus [20]): 16%; Activity (Aspergillus terreus [21]): 36%; MFC90 (Aspergillus flavus [22]): 0.25 µg/mL (≈ 0.716 µM); MFC90 (Aspergillus fumigatus [23]): 0.25 µg/mL (≈ 0.716 µM); MIC (Aspergillus terreus [26]): 1 µg/mL (≈ 2.86 µM); EC50 (Aspergillus fumigatus [27]): 2.34 µg/mL (≈ 6.7 µM); MFC (Aspergillus fumigatus [27]): > 8 µg/mL; EC50 (Aspergillus flavus [28]): 1.96 µg/mL (≈ 5.61 µM); MFC (Aspergillus flavus [28]): 4 µg/mL (≈ 11.5 µM); EC50 (Aspergillus terreus [29]): 11.7 µg/mL (≈ 33.5 µM); MFC (Aspergillus terreus [29]): > 8 µg/mL |
| C[C@@H]1[C@H](O)[C@@H](C)/C=C/C=C/C=C/C=C/C=C/C=C/C=C/[C@H](O[C@@H]2O[C@H](C)[C@@H](O)[C@H](N)[C@@H]2O)C[C@@H]2O[C@](O)(C[C@@H](O)C[C@@H](O)[C@H](O)CC[C@@H](O)C[C@@H](O)CC(=O)O[C@H]1C)C[C@H](O)[C@H]2C(=O)O [AMPHOTERICIN B] | 1 µg/mL (≈ 1.08 µM) | 1 µg/mL (≈ 1.08 µM) | 2 µg/mL (≈ 2.16 µM) | 1 µg/mL (≈ 1.08 µM) | 1 µg/mL (≈ 1.08 µM) | > 2 µg/mL | 1 µg/mL (≈ 1.08 µM) | 2 µg/mL (≈ 2.16 µM) | > 16 µg/mL | 1 µg/mL (≈ 1.08 µM) | 1 µg/mL (≈ 1.08 µM) | > 16 µg/mL | 2 µg/mL (≈ 2.16 µM) | 2 µg/mL (≈ 2.16 µM) | > 16 µg/mL | 2 | 2 | 16 | 1 µg/mL (≈ 1.08 µM) | 1 µg/mL (≈ 1.08 µM) | Activity (Aspergillus fumigatus [30]): 16%; Activity (Aspergillus flavus [31]): 3%; Activity (Aspergillus terreus [32]): 3%; MIC (Aspergillus terreus [26]): 2 µg/mL (≈ 2.16 µM); EC50 (Aspergillus fumigatus [27]): 0.95 µg/mL (≈ 1.03 µM); MFC (Aspergillus fumigatus [27]): 1 µg/mL (≈ 1.08 µM); EC50 (Aspergillus flavus [28]): 1.1 µg/mL (≈ 1.19 µM); MFC (Aspergillus flavus [28]): 2 µg/mL (≈ 2.16 µM); EC50 (Aspergillus terreus [29]): 9.55 µg/mL (≈ 10.3 µM); MFC (Aspergillus terreus [29]): > 16 µg/mL |

From ChEMBL document CHEMBL1143415, “Differential fungicidal activities of amphotericin B and voriconazole against Aspergillus species determined by microbroth methodology” (Antimicrob Agents Chemother, 2007)
